This passage reports IC50 results from ChEMBL document CHEMBL3877241 (J Med Chem, 2016).

A short description of assay [1]: Antiproliferative activity against human KMS-12-BM cells after 48 hrs by CellTiter-Glo assay. The format is functional, cell-based. (In ATP-based viability assays light output follows the ATP content of the culture.)
For assay [2], the target named is Histone deacetylase 3/Nuclear receptor corepressor 2 (HDAC3/NCoR2) (Homo sapiens, UniProt O15379). The assay can be described thus: Inhibition of full length human recombinant C-terminal His-tagged HDAC3 (1 to 428 residues)/N-terminal GST-tagged NCOR2 (395 to 489 residues) expressed in insect cells preincubated with enzyme followed by fluorogenic Arg-His-Lys-Lys(Ac)-AMC substrate addition measured after 2 hrs by fluorescence assay.

The nature of assay [3]: Antiproliferative activity against human OPM2 cells after 48 hrs by CellTiter-Glo assay. In kind it is functional, cell-based. Particulars: OPM-2, 48 h. The gist of the method: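 OPM2 grown in RPMI 1640 with 10% FBS and penicillin/streptomycin at 37 °C, 5% CO2. Treated at 25,000 cells/well in triplicate for 48 h. Viability read by CellTiter-Glo luminescence. IC50 taken from a sigmoidal fit of % viability vs log concentration.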

Chain of Histone deacetylase 3/Nuclear receptor corepressor 2 (HDAC3/NCoR2) (O15379 whole entry, the tested form may be a part): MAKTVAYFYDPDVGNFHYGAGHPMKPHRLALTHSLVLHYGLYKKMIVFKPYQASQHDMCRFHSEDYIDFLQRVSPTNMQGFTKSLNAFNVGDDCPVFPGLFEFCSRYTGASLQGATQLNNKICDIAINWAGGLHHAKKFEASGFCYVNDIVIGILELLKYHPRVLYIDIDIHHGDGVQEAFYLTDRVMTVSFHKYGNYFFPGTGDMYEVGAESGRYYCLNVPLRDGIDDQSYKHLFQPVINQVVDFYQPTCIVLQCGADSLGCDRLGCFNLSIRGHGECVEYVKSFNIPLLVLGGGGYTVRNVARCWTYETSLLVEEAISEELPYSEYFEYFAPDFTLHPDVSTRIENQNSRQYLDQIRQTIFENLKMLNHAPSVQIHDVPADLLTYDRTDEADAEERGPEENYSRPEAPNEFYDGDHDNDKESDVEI
Chain of Histone deacetylase 3/Nuclear receptor corepressor 2 (HDAC3/NCoR2) (Q9Y618 whole entry, further chain, the tested form may be a part): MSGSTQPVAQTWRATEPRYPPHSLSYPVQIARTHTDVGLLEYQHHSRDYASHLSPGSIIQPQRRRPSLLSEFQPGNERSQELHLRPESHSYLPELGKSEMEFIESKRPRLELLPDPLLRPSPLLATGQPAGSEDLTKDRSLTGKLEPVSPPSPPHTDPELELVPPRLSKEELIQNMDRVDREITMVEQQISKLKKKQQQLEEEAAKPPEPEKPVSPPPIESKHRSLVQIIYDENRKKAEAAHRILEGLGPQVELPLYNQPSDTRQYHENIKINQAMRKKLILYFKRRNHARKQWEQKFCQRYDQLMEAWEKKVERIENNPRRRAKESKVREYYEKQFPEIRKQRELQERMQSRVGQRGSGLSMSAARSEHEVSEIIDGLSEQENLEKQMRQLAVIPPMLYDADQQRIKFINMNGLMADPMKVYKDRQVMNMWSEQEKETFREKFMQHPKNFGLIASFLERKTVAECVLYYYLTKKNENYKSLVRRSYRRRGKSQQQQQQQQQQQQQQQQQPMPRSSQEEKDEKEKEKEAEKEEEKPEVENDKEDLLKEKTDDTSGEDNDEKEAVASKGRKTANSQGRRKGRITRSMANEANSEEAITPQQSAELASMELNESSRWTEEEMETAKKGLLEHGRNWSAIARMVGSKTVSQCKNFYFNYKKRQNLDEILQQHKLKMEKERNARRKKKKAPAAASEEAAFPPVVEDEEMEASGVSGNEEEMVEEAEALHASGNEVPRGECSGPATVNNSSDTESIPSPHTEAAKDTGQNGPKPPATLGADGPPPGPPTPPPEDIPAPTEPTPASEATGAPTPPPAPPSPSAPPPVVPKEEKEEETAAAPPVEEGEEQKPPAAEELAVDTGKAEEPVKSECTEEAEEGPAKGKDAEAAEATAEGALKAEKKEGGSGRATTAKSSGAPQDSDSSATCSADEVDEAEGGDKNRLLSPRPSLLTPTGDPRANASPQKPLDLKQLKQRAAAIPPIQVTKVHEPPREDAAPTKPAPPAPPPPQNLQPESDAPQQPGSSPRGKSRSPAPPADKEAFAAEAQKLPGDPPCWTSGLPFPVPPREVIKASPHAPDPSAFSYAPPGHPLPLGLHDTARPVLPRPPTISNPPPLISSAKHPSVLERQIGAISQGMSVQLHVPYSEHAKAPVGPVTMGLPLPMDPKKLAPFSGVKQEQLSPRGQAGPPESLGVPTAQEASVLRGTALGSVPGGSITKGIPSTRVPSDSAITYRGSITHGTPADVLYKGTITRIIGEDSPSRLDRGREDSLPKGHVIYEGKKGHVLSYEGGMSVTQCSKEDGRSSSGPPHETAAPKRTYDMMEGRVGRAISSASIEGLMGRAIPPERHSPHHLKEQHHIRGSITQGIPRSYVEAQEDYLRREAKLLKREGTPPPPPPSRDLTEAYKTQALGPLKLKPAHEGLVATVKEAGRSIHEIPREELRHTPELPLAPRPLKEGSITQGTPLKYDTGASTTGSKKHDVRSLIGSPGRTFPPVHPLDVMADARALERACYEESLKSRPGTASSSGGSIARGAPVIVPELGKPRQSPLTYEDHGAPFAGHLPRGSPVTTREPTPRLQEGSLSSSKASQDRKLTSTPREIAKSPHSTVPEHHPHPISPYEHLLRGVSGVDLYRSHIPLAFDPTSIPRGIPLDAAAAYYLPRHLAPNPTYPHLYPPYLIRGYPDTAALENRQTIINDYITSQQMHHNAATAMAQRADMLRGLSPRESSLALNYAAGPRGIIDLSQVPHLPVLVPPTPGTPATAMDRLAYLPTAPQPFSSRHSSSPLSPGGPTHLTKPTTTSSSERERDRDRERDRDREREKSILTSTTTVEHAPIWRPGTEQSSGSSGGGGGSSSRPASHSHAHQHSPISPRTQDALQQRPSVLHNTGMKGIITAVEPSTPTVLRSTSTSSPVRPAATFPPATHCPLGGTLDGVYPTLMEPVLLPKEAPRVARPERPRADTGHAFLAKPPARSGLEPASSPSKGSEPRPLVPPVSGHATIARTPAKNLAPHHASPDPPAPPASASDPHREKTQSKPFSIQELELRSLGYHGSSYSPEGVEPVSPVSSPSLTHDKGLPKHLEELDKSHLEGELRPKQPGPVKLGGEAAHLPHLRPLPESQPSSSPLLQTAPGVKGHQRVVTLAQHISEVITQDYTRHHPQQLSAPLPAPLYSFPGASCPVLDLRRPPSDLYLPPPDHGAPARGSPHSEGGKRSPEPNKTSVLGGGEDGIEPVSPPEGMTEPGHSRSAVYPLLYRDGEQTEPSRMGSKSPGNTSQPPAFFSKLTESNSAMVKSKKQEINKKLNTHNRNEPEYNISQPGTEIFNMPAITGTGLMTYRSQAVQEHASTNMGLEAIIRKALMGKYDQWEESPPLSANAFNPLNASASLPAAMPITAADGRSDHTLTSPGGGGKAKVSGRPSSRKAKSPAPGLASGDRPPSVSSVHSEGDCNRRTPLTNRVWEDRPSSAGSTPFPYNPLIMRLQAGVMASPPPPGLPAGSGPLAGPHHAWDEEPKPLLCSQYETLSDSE

As a reminder, the IC50 is the point on the concentration scale where inhibition reaches its midpoint. As for `O=C(CCCCCCOc1ccc2cc1COC/C=C/COCc1cccc(c1)-c1ccnc(n1)N2)NO`, the IC50 in assay [1] was found to be 2.11 µM; in assay [2], 2.17 µM; in assay [3], 2.05 µM.
